biological target: Scavenger receptor class B member 1 (Mus musculus) (UniProt Q61009); experiment: SR-BI-mediated DiI-HDL uptake inhibitors, dose response, ldlA[mSR-BI] CHO cells, powder samples, set 3 (AID 588553); settings: DiI-HDL uptake fluorescence, 3 h
Outline: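 Incubation: 3 h at 37 °C; material: ldlA[mSR-BI] CHO cells; control set: DMSO and BLT-1; buffer or medium: F12 medium with BSA and HEPES; technique: fluorescence, ex 550 nm, em 595 nm; also added: DiI-labelled HDL, 10 µg/mL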

Sequence of Scavenger receptor class B member 1 (Mus musculus) (Q61009 whole entry, looked up): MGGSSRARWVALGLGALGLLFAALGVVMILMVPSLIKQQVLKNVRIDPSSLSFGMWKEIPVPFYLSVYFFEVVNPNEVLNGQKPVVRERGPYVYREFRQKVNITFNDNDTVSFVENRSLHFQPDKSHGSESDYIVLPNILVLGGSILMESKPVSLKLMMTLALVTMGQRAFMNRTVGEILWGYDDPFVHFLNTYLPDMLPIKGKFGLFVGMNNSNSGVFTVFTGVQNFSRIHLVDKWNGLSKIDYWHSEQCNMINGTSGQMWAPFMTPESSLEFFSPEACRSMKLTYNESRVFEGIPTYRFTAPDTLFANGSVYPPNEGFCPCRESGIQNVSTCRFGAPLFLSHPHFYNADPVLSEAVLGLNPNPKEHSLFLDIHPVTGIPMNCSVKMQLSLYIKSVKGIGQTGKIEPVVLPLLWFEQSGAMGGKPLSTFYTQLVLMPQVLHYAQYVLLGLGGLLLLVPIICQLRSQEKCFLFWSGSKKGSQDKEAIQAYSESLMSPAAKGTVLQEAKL

Compound	AC50 [nM]
COc1cc(OC)cc(C(=O)Nc2nc(-c3ccc4c(c3)CCN4C(=O)CN(C)C)cs2)c1	< 15
COc1cc(OC)cc(C(=O)Nc2nc(-c3ccc4c(c3)CCN4C(C)=O)cs2)c1	17.4
O=C(CN(C(=O)Cn1nnc(-c2ccc3c(c2)OC(F)(F)O3)n1)C1CCCCC1)NC1CCCC1	65.3
CCC(=O)N1CCc2cc(-c3csc(NC(=O)c4cc(OC)c(OC)c(OC)c4)n3)ccc21	< 15
CCC(=O)N1CCc2cc(-c3csc(NC(=O)c4cccc(OC(F)(F)F)c4)n3)ccc21	29.2
CCC(=O)N1CCc2cc(-c3csc(NC(=O)c4ccco4)n3)ccc21	58.7
COc1cc(OC)cc(C(=O)Nc2nc(-c3ccc4c(c3)CCN4)cs2)c1	113
CCC(=O)N1CCc2cc(-c3csc(NC(=O)c4cc5cccnc5o4)n3)ccc21	141
CCC(=O)Nc1ccc(-c2csc(NC(=O)c3cccc(OC)c3)n2)cc1	44.7
CCC(=O)Nc1ccc(-c2csc(NC(=O)c3ccco3)n2)cc1	2010
COc1ccc(-c2nnn(CC(=O)N(CC(=O)NC3CCCC3)C3CCCCC3)n2)cc1OC	< 15
CC(C(=O)NC1CCCC1)N(C(=O)Cn1nnc(-c2ccc3c(c2)OC(F)(F)O3)n1)C1CCCCC1 (configuration not stated)	225
COc1cc(OC)cc(C(=O)Nc2nc(-c3ccc4[nH]ccc4c3)cs2)c1	228
CC(C(=O)NC1CCCC1)N(C(=O)Cn1nnc(-c2ccc3c(c2)OCO3)n1)C1CCCCC1 (configuration not stated)	17
CC(C)(C)OC(=O)N1CCc2cc(-c3noc(NC(=O)c4ccco4)n3)ccc21	13900
COc1ccc(-c2nc(CC(=O)N(C3CCCCC3)C(C)C(=O)NC3CCCC3)cs2)cc1OC (configuration not stated)	6280

Compound	AC50 [nM]
CCC(=O)N1CCc2cc(-c3csc(NC(=O)c4cc(OC)cc(OC)c4)n3)ccc21	52.9
CCC(=O)N1CCc2cc(-c3csc(N(C)C(=O)c4cc(OC)cc(OC)c4)n3)ccc21	180
CCNC(=O)N1CCc2cc(-c3csc(NC(=O)c4cc(OC)cc(OC)c4)n3)ccc21	< 15
COC(=O)N1CCc2cc(-c3csc(NC(=O)c4cc(OC)cc(OC)c4)n3)ccc21	26.9
CC(C(=O)NC1CCCC1)N(C(=O)Cn1nnc(-c2ccc3c(c2)OCO3)n1)C1CCOCC1 (configuration not stated)	836
COc1cc(OC)cc(C(=O)Nc2nc(-c3ccc4c(c3)CCN4C(=O)OC(C)(C)C)cs2)c1	< 15
CCCCCCC1CCC/C1=N\NC(N)=S (configuration not stated)	< 15
O=C(Nc1nc(-c2ccc3c(c2)CCN3)cs1)c1ccco1	< 15
COCC(=O)N1CCc2cc(-c3csc(NC(=O)c4cc(OC)cc(OC)c4)n3)ccc21	< 15
O=C(CN(C(=O)Cn1nnc(-c2ccc(Cl)c(Cl)c2)n1)C1CCCCC1)NC1CCCC1	303
CCC(=O)Nc1ccc(-c2csc(N)n2)cc1	140
CC(C(=O)NC1CCCC1)N(C(=O)Cn1nnc(-c2ccc(Cl)c(Cl)c2)n1)C1CCCCC1 (configuration not stated)	108
CCCN1CCc2cc(-c3csc(NC(=O)c4cc(OC)cc(OC)c4)n3)ccc21	89.5
O=C(CN(C(=O)Cn1nnc(-c2ccc3c(c2)OCO3)n1)C1CCCCC1)NC1CCCC1	< 15
COc1ccc(-c2cc(CC(=O)N(C3CCCCC3)C(C)C(=O)NC3CCCC3)no2)cc1OC (configuration not stated)	15.4
CCC(=O)N1CCc2cc(-c3csc(/N=C(/OC)c4cc(OC)cc(OC)c4)n3)ccc21	44.1
